Columns and labels:
dopamine receptors = details: cited from earlier work
NTMT1 [1] = details: cited from earlier work
NTMT1 [2] = target: T1, NTMT1 (Homo sapiens, UniProt Q9BV86); experiment: SAHH-coupled ThioGlo3 fluorescence assay, 1536-well; type: biochemical; details: IC50, Epigenetic Library qHTS, 1 nM to 57 μM
T1 sequence (Q9BV86 1-222): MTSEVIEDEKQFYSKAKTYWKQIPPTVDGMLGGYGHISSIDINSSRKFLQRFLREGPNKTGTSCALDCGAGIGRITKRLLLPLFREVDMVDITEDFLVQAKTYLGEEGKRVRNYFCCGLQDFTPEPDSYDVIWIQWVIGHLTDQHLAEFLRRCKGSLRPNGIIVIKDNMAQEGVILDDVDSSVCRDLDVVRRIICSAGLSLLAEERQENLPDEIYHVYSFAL
Procedure, shortened: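 Final mix of His-NTMT1 125 nM, SAHH 10 μM, SAM 100 μM and ThioGlo3 15 μM in 25 mM Tris pH 7.5, 10 mM KCl, 0.01% Triton X-100. Test compounds were pin-transferred in qHTS dilution series, then SPKRIA peptide was added to 1 μM final (4 μL). Incubation was 30 min, read at Ex 340/Em 450. Fluorescence change from the initial read was normalized plate-wise to DMSO and Ac-RCC1-10 controls.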

NTMT1 [3] = target: T1, NTMT1; experiment: MTase-Glo luminescence assay, 1536-well; type: biochemical; details: IC50, Epigenetic Library qHTS, 1 nM to 57 μM
Procedure, shortened: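 His-tagged NTMT1 was expressed with IPTG induction at 15 °C overnight and purified on Ni-NTA. It was used at 125 nM final with 100 μM SAM in 4 μL wells. Optimized SAHH-ThioGlo3 conditions served as the starting point, with kit reagents at recommended concentrations. SAH was converted to ADP and read by luminescence. Data were normalized plate-wise to DMSO and Ac-RCC1-10 controls, then fitted to concentration-response curves.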

NTMT1 [4] = target: T1, NTMT1; experiment: MALDI-MS methylation inhibition assay; type: biochemical; details: data not shown
[5] = target: cyclin-dependent kinase 1 (CDK1)/cyclin B; details: cited from earlier work

| Compound | Km (NTMT1 [1]) | inhibition in MS testing (NTMT1 [4]) | also measured |
| --- | --- | --- | --- |
| N[C@@H]1CCc2cc(O)c(O)cc2C1 [6,7-ADTN] | – | – | IC50 (dopamine receptors): 0.0017 µM |
| GPKRIA | 0.5 µM | – | – |
| [N-]=[N+]=Nc1nc2c(N)ncnc2n1[C@@H]1O[C@H](CO)[C@@H](O)[C@H]1O [8-Azidoadenosine] | – | no inhibition | IC50 (NTMT1 [2]): 17.1 to 24.3 µM; IC50 (NTMT1 [3]): 17.1 to 24.3 µM |
| COc1cc2nc(N3CCCC3)nc(NC3CC3)c2cc1OC [NCGC00249822] | – | no inhibition | – |
| CCn1cnc2c(Nc3cccc(Cl)c3)nc(N[C@@H]3CCCC[C@@H]3N)nc21 [CGP 74514A] | – | – | IC50 [5]: 0.031 µM |
| APKRQSPLPP | 2 µM | – | – |

— PMC7429283 (ACS combinatorial science, 2020)
